Test results: ChEMBL document CHEMBL4814013, “Scaffold repurposing of fendiline: Identification of potent KRAS plasma membrane localization inhibitors” (Eur J Med Chem, 2021)
Activity calls are given as the source filed them. The rule behind the calls is not given here.

Assays:
[1] = system: MDCK; test: Inhibition of ASM in dog MDCK cells co-expressing recombinant full length mGFP-tagged KRAS G12V mutant and mCherry-CAAX assessed as reduction in plasma membrane localization of KRAS mutant incubated for 48 hrs by confocal microscopic analysis relative to control; assay type: cell membranes; settings: Canis lupus familiaris
Outline: (§1)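 MDCK cells stably co-expressing mGFP-KRAS G12V or mGFP-LactC2 with mCherry-CAAX (HRAS 179–189 C181S/C184S) grown on coverslips in DMEM/10% FBS. Treated 48 h with 0.1% DMSO or graded drug, fixed in 4% paraformaldehyde, then quantitative confocal imaging. Mislocalization scored as the Manders fraction of mCherry-CAAX co-localizing with the GFP probe. IC50 and Emax from three independent experiments.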

[2] = system: Caenorhabditis elegans; test: In vivo inhibition of KRAS signaling in Caenorhabditis elegans lin-1 L1 harboring let60 […] mutant assessed as reduction in multi-vulva phenotype measured after 4 to 5 days culturing in buffer containing Escherichia coli OP50 by DIC/Nomarski microscopic analysis; assay type: functional, organism-based; settings: dose 0.1-30 µM, time 4-5 day
Outline: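 let-60 (n1046) or lin-1 L1 larvae cultured in M9 buffer with E. coli OP50 plus DMSO vehicle or compound at 0.1, 0.3, 1, 3, 10 or 30 µM. After 4–5 days, adults were scored for multi-vulva by DIC/Nomarski microscopy.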

[3] = system: MIA PaCa-2; test: Antitumor activity against human MIA PaCa-2 cells harboring KRAS mutant xenografted in nu/nu mouse assessed as reduction in tumor growth at 1 to 5 mg/kg, ip administered once daily for 5 days with 2 days break by caliper analysis; assay type: functional, organism-based; settings: dose 1-5 mg/kg, time 5.0 day
Outline: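 Female nu/nu mice given 2 × 10⁶ early-passage MiaPaCa-2 cells subcutaneously in the right flank, randomized 10 per group. Dosing began when tumors reached 100 mm³: 1, 2.5 or 5 mg/kg i.p. daily for 5 days with 2 days off, vehicle DMSO. Caliper readings every 3–4 days, V = 0.52 × length × width². Animals sacrificed when any tumor reached 1500 mm³.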

[4] = system: HEC-1-A; test: Antiproliferative activity against human HEC-1-A cells expressing mutant KRAS assessed as reduction in cell growth incubated for 72 hrs by CyQuant proliferation assay; assay type: functional, cell-based
Outline: (§2)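 Cells seeded in 96-well plates; after 24 h fresh growth medium with 0.1% DMSO vehicle or drug added (highest dose 30 µM for cancer lines), grown 72 h at 37 °C, 5% CO2. Live cell number measured by CyQUANT fluorescence. IC50 from three independent experiments. MEFs were isogenic lines carrying oncogenic BRAF or KRAS.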

[5] = system: NCI-H1299; test: Antiproliferative activity against human NCI-H1299 cells expressing wild type KRAS assessed as reduction in cell growth incubated for 72 hrs by CyQuant proliferation assay; assay type: functional, cell-based; settings: NCI-H1299, 72 h; outline: as §2
[6] = system: BXPC-3; test: Antitumor activity against human BXPC-3 cells harboring wild type KRAS xenografted in nu/nu mouse assessed as reduction in tumor growth at 1 mg/kg, ip administered once daily for 5 days with 2 days break by caliper analysis; assay type: functional, organism-based; settings: time 5.0 day
Outline: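 BxPC3 xenografts in nu/nu mice dosed i.p. with compound or DMSO vehicle on a schedule of daily for 5 days and 2 days off. Tumor size measured by external caliper every 3–4 days.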

[7] = system: Caco-2; test: Antiproliferative activity against human Caco-2 cells expressing wild type KRAS assessed as reduction in cell growth incubated for 72 hrs by CyQuant proliferation assay; assay type: functional, cell-based; settings: Caco-2, 72 h; outline: as §2
[8] = system: Ishikawa; test: Antiproliferative activity against human Ishikawa cells expressing wild type KRAS assessed as reduction in cell growth incubated for 72 hrs by CyQuant proliferation assay; assay type: functional, cell-based; outline: as §2
[9] = Inhibition of ASM in dog MDCK cells co-expressing recombinant full length mGFP-tagged KRAS G12V mutant and mCherry-CAAX assessed as reduction in plasma membrane localization of KRAS mutant incubated for 48 hrs by confocal microscopic analysis; assay type: cell membranes, Canis lupus familiaris; outline: as §1
[10] = system: ESS-1; test: Antiproliferative activity against human ESS-1 cells expressing wild type KRAS assessed as reduction in cell growth upto 30 uM incubated for 72 hrs by CyQuant proliferation assay; assay type: functional, cell-based; settings: dose microM <=30, time 72.0 hrs; outline: as §2
[11] = biological target: T1, Sphingomyelin phosphodiesterase (Homo sapiens) (UniProt P17405); test: Inhibition of human GFP-tagged ASM expressed in dog MDCK cells using sphingomyelin as substrate at 5 uM incubated for 48 hrs by Amplex Red dye based fluorescence analysis; assay type: cell-based
T1 sequence (whole entry): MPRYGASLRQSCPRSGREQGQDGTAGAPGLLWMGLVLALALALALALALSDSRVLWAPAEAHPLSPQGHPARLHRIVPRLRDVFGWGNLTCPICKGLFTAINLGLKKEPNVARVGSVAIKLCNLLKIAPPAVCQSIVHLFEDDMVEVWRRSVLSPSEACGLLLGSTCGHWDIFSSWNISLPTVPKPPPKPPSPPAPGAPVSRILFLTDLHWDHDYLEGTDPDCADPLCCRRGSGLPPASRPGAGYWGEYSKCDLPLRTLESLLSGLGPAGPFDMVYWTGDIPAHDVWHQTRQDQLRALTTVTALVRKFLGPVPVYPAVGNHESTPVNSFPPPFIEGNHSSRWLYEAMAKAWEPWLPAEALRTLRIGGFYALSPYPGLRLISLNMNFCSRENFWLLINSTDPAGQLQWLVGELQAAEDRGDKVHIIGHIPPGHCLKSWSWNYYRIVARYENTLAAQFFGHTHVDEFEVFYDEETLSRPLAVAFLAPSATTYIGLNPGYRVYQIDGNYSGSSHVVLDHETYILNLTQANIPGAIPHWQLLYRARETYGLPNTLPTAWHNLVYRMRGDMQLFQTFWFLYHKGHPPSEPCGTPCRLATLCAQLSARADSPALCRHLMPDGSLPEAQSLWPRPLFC
Outline: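 MDCK cells stably expressing human SMPD1-GFP treated 48 h at 5 µM. Whole-cell lysate, made without DTT, mixed with 50 mM sodium acetate pH 5.0 plus sphingomyelin and held 1 h at 37 °C. pH then raised to 7.4 with Amplex Red mix (100 µM Amplex Red, 2 U/mL HRP, 0.2 U/mL choline oxidase, 8 U/mL alkaline phosphatase, 100 mM Tris pH 8.0), 60 min at 37 °C. Fluorescence read at Ex 540/Em 590 nm. Controls: 0.1 U/mL SMase (positive), buffer alone (negative).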

[12] = system: HEC-1B cell line; test: Antiproliferative activity against human HEC-1B cells expressing mutant KRAS assessed as reduction in cell growth incubated for 72 hrs by CyQuant proliferation assay; assay type: functional, cell-based; outline: as §2
[13] = system: Mus musculus; test: In vivo inhibition of KRAS signaling in nu/nu mouse xenografted with human MIA PaCa-2 cells harboring KRAS mutation assessed as decrease in ERK phosphorylation in tumor at 1 to 5 mg/kg, ip administered once daily for 5 days with 2 days break by immunohistochemistry; assay type: functional, organism-based; settings: dose 1-5 mg/kg, time 5.0 day
Outline: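 Paraffin tumor sections of 4–5 µm were deparaffinized and given heat antigen retrieval in 10 mM sodium citrate. Endogenous peroxidase was quenched and sections blocked in 2.5% normal goat serum. Primary antibody (pERK or cleaved caspase 3) applied overnight at 4 °C, biotinylated secondary 1:250 for 45 min at rt, then ABC reagent 30 min and DAB development. Rabbit IgG served as control.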

[14] = Antiproliferative activity against human MPANC96 cells expressing KRAS mutant assessed as reduction in cell growth incubated for 72 hrs by CyQuant proliferation assay; assay type: functional, cell-based; settings: MPANC96, 72 h; outline: as §2

Row | IC50 [5] | IC50 [7] | Structure (SMILES) | Emax [1] | inhibition [2] | Activity [3] | IC50 [4] | Activity [6] | IC50 [8] | IC50 [9] | Activity [10] | inhibition [11] | IC50 [12] | inhibition [13] | IC50 [14]
1 | 8 µM | 4.2 µM | COc1ccc([C@@H](C)N(CC=C(c2ccccc2)c2ccccc2)CCN2CCCC2)cc1 | 0.85 | Dose-Dependent Effect | Active | 2300 nM | inactive | 17.3 µM | 300 nM | inactive | Active | 3000 nM | Active | 3.8 µM
2 |  |  | COc1ccc([C@@H](C)N(CC=C(c2ccccc2)c2ccccc2)CCCN2CCN(C)CC2)cc1 | 0.81 | Dose-Dependent Effect |  |  |  | 11 µM | 20 nM | inactive | Active |  | Active | 4.2 µM
